The list is not random: actives were taken first. Their share in the collection is about 2.4%.
LANA-H2A inh = blockers of LANA interaction with H2A/H2B – biochemical, FP readout, HTS, primary screen; cell-free LANA-H2A/H2B peptide, fluorescence polarization; inhibition, % (concentration not given with the values); actives 0.6% (n = 320,000); in the data active = inhibition mostly above about 10%, no sharp cut-off; inactive = mostly below about 6.7%
Runt-CBFb FRET = inhibitors of RUNX1 Runt–CBFb binding, primary screen, biochemical, FRET, Cerulean-Runt, Venus-CBFb, uHTS; Runt-related transcription factor 1 (Homo sapiens) + Core-binding factor subunit beta …; Cerulean-Runt/Venus-CBFb FRET ratio 530/480, 1 h; inhibition, % at 20 µM; actives 0.46% (n = 220,000); AID 1496, 2009;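 active = inhibition over about 50% at 20 µM in the single-dose screen, limit read from the data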;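 note: 0% = DMSO wells and 100% = excess unlabeled CBFb competitor control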
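Assay system: Cerulean-Runt domain fusion protein, energy donor; Signal: fluorescence energy transfer, 422 nm excitation, 530/480 nm emission; Timing: 1 h compound exposure, room temperature; Control set: unlabeled CBFb; Medium: Tris buffer pH 7.5 with salts and BSA; Compound: single test concentration of 20 µM, 1% DMSO final; Probe or stimulus: Venus-CBFb 100 nM.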
MEX-5 binding = MEX-5 zinc finger RNA-binding disruptors – biochemical, C. elegans, fluorescence polarization, MLPCN library, primary screen; MEX-5/FITC-TCR2 RNA binding; hits give low values; AID 1832, 2009; actives 0.38% (n = 300,000); activity score (negative = inhibition of binding), % at 10 µM; Zinc finger protein mex-5 (Caenorhabditis elegans), Q9XUB2;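 active = inhibition past about -25% in most replicates, and total fluorescence under double the plate's negative control median, limit read from the data; inconclusive = replicates evenly split on the limit, or fluorescence at least double controls; inactive = too little inhibition in most replicates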;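 note: 0% = DMSO and -100% = 5 µM competing unlabeled TCR2 RNA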
Runt-SMMHC FRET = inhibitors of RUNX1 Runt–CBFb-SMMHC binding, primary screen, biochemical, FRET, Cerulean-Runt, Venus-CBFb-SMMHC, uHTS; Runt-related transcription factor 1 (Homo sapiens) + Core-binding factor subunit beta …; Cerulean-Runt/Venus-CBFb-SMMHC FRET ratio 530/480, 1 h; inhibition, % at 20 µM; actives 0.74% (n = 220,000); AID 1434, 2008;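 active = mean inhibition across duplicate retests at 20 µM reaching about 50%, limit read from the data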;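 note: 0% = DMSO wells and 100% = wells with excess untagged CBFb-SMMHC; inhibitors lower the FRET ratio by blocking Runt binding to CBFb-SMMHC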
EBV gp42 block = Epstein-Barr virus gp42 inhibitors, primary screen, biochemical, uHTS, fluorescence polarization; actives 0.42% (n = 220,000); Fluorescence polarization binding assay, mP read-out; inhibition, % (tested at 21.74 µM); in the data active = inhibition above about 50%
RanGTP-Impb inh = inhibitors of RanGTP-importin-beta interaction, primary screen, biochemical, FRET, CFP-Ran, YFP-importin-beta, homogeneous | cell-free CFP-Ran/YFP-importin-beta FRET ratio | AID 2216, 2009 | actives 1.1% (n = 300,000) | inhibition, % (no concentration beside the values);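 active = more than half of the replicate wells show a fall in the fluorescence ratio signal beyond about 16%, limit read from the data, passing the limit was not always enough; inconclusive = exactly half of the replicate wells pass the set limit; inactive = fewer than half of replicates pass the limit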;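 note: 0% = DMSO wells and 100% = Ran loaded with GDP instead of GTP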
The depositor's hits bear a star; ? = inconclusive; · = no result given; + = active, no number.

SMILES | LANA-H2A inh | Runt-CBFb FRET | MEX-5 binding | Runt-SMMHC FRET | EBV gp42 block | RanGTP-Impb inh
Cc1cc(NS(=O)(=O)c2ccc(NC(=O)CSc3nc4ncc(Cl)cc4[nH]3)cc2)nc(C)n1 | 0.1 | 2.0 | -13.2 | -2.5 | -8.5 | 3.9
Cc1ccc(S(=O)(=O)N(CC(=O)N2CCCCCC2)c2ccccc2F)cc1 | -1.6 | · | 1.1 | · | · | -5.0
O=C1C(Br)=Cc2cccc3cccc1c23 | 4.9 | -174.0 | -9.9 | -24.0 | 116.2* | -49.8
Cc1ccnc(-n2c(C)cc(C=O)c2C)c1 | 2.3 | 2.9 | -1.5 | -2.4 | -7.9 | 2.9
C[C@@H]1Cc2c(O)c(O)cc(O)c2C(=O)O1 | 5.9 | 10.4 | -44.8* | -7.6 | -1.3 | -1.5
CC(C)c1ccc(NC(=O)NN2CCOCC2)cc1 | -2.2 | 0.2 | -2.4 | -3.8 | -10.8 | -0.3
CN(C(=O)COC(=O)c1ccc2ccccc2n1)c1ccccc1 | 3.1 | · | · | · | · | ·
CCOC(=O)N1CCN(S(=O)(=O)c2ccc(C(=O)Nc3sc4c(c3C(N)=O)CCN(CC)C4)cc2)CC1 | -10.4 | · | 10.7 | · | · | 43.0*
CC1=C(C(=O)OCC2CCCO2)C(c2ccncc2)C2=C(CC(C)(C)CC2=O)N1 (stereo not drawn) | -7.5 | 42.3 | 0.0 | 86.3* | -17.9 | ?
Cc1ccc(C2c3sc(=O)[nH]c3SC3C4CC(C5C(=O)N(C(C)C(=O)O)C(=O)C45)C23)cc1 (stereo not drawn) | 0.9 | 27.4 | -1.6 | 4.3 | -3.7 | 57.8*
c1ccn2c(c1)nc1c2nc2ccccn21 | 0.7 | 20.0 | -4.0 | 71.5* | 2.4 | -3.7
CC(C)c1ccc(C2(C)NC(=O)N(CC(=O)NC3(C#N)CCCC3)C2=O)cc1 (stereo not drawn) | 0.3 | · | · | · | · | ·
COCCCn1c(N)c(-c2nc3ccccc3n2C)c2nc3ccccc3nc21 | -4.2 | -16.4 | -34.1* | -60.4 | -15.5 | -31.5
CCN(CC)CCCN(Cc1cc2ccc(C)c(C)c2[nH]c1=O)C(=O)NC1CCCCC1 | 4.9 | -0.2 | -0.5 | -0.7 | -13.3 | 2.4
N#CCC(N)=C(C#N)C#N | -16.0 | 1.8 | -37.6* | -0.4 | -1.6 | 3.9
CC1(OC(=O)CCc2ccccc2)C(=O)C=C2C=C(C3CC3)OC=C2C1=O (stereo not drawn) | -1.0 | · | -18.7 | · | · | 0.8
CCc1nnc(NC(=O)[C@@H](NC(=O)c2cccc(S(=O)(=O)N3CCOCC3)c2)C(C)C)s1 | -3.7 | -0.5 | -2.5 | 1.8 | -42.5 | -0.4
Nc1nc(N)nc(-c2cc(O)ccc2O)n1 | -5.2 | · | · | · | · | ·
CN1CCc2c(sc3c2C(=O)NC(c2ccc(-c4ccc(Cl)cc4)o2)N3)C1 (stereo not drawn) | -25.6 | 113.5* | 1.6 | 33.4 | -5.1 | 89.5*
O=c1[nH]c2c(s1)C(c1ccccc1)C1C3CCC(C3)C1S2 (stereo not drawn) | 1.8 | 3.6 | -0.6 | 10.8 | -3.8 | 26.1*
O=C(O)c1c2c(nc3ccccc13)/C(=C/c1c(F)cccc1F)CCC2 | 2.7 | · | -0.7 | · | · | 75.0*
CC1(C)O[C@@H]2C[C@H]3[C@@H]4CCC5=CC(=O)C=C[C@]5(C)[C@@]4(F)[C@@H](O)C[C@]3(C)[C@]2(C(=O)CO)O1 | 3.1 | -0.3 | · | -1.4 | -4.2 | ·
COc1cccc(C(C)NC(=O)c2c(F)cccc2Cl)c1 (stereo not drawn) | 0.9 | 0.0 | 3.3 | -2.2 | -12.7 | 6.4
O=c1[nH]c(C2CCN(S(=O)(=O)c3ccc(F)cc3)CC2)nc2c1nnn2Cc1ccc2c(c1)OCCO2 | -3.4 | · | 0.9 | · | · | 19.3*
O=C(NCC(=O)N(c1cccnc1)C(C(=O)NC1CCCCC1)c1cccnc1)c1ccco1 (stereo not drawn) | 13.5* | 0.9 | -1.6 | -0.8 | -9.0 | -1.9
SMILES | LANA-H2A inh | Runt-CBFb FRET | MEX-5 binding | Runt-SMMHC FRET | EBV gp42 block | RanGTP-Impb inh
Cc1ccc(S(=O)(=O)c2c(N)n(Cc3ccco3)c3nc4ccccc4nc23)cc1 | 14.7 | 44.7 | 2.7 | · | 61.1* | ?
COc1cccc(C2C(C(=O)c3ccc(C)o3)=C(O)C(=O)N2c2cc(C)on2)c1 (stereo not drawn) | -5.2 | · | 0.5 | · | · | 6.2
CCSc1nnc(NC(=O)CCCOc2ccc(C)cc2)s1 | -3.0 | 1.6 | 3.7 | 0.2 | -6.4 | 4.6
COc1ccc(C(=O)NCCNc2nc3ccc(C)cc3cc2C#N)cc1OC | -4.4 | · | -1.4 | · | · | 77.1*
CCC(Oc1ccccc1)C(=O)NCCOC (stereo not drawn) | -2.6 | -0.6 | 0.1 | 2.2 | -5.0 | 4.2
Cc1nn(-c2ccc(Cl)cc2)c2[nH]c(=O)c(CNCc3ccc4c(c3)OCO4)cc12 | 24.5* | -5.5 | 0.2 | -5.9 | -17.4 | 1.6
O=C(CN(C(=O)CNC(=O)c1ccco1)c1ccc(F)cc1)NC1CCCCC1 | 1.2 | · | 1.0 | · | · | -1.0
CC1C/C(=N/NC(=O)c2cccc(F)c2)c2ccc(O)cc2C1 (stereo not drawn) | -0.3 | -0.4 | 2.7 | -1.9 | 5.2 | 2.1
Cc1ccc2nc3c(cc(C(=O)NCCc4ccccc4)c(=N)n3CCCN3CCOCC3)c(=O)n2c1 | -11.1 | · | 1.0 | · | · | 168.1*
CCN1CCCC(OC(=O)C(c2ccccc2)c2ccccc2)C1 (stereo not drawn) | -6.0 | · | · | · | · | ·
C=CCNC(=S)NNC(=O)c1cccc(Br)c1 | 3.0 | 1.9 | -0.1 | 0.8 | -31.3 | 1.2
COc1ccc(/C=C/c2nc3sc4c(c3c(=O)o2)CCC4)cc1 | 7.9 | · | -30.5* | · | · | -4.1
COCCN(CCOC)Cc1c(O)ccc2c3c(c(=O)oc12)CCC3 | 1.4 | 43.6 | -0.4 | 92.6* | -17.2 | -2.0
O=c1c(O)c(-c2cccs2)oc2ccc(Cl)cc12 | 1.5 | 6.7 | -4.9 | 57.5* | 29.8 | 18.3*
COc1ccc(N2CCN(C(=O)c3c(-c4c(F)cccc4Cl)noc3C)CC2)cc1 | 2.1 | · | 1.5 | · | · | ·
CCn1ncc(Br)c1C(=O)Nc1sc2c(c1C(N)=O)CCC2 | -6.1 | 3.5 | -1.8 | -3.4 | -18.7 | 46.8*

Compound activity from PubChem BioAssay.
